Measured values reported in ChEMBL document CHEMBL3286275, “Identification of 1-{2-[4-chloro-1'-(2,2-dimethylpropyl)-7-hydroxy-1,2-dihydrospiro[indole-3,4'-piperidine]-1-yl]phenyl}-3-{5-chloro-[1,3]thiazolo[5,4-b]pyridin-2-yl}urea, a potent, efficacious and orally bioavailable P2Y(1) antagonist as an antiplatelet agent” (Bioorg Med Chem Lett, 2014).
Values after ≈ are worked out from the molar mass of the structure shown. Values belong to the molecule of their own block, whether it stands above or below them. Active and inactive are the calls of the source. The rule behind the calls is not given here.

Tests used:
P2Y purinoceptor 1 = P2Y purinoceptor 1 (Homo sapiens, UniProt P47900); test: Antagonist activity at P2Y1 receptor in human platelets by FLIPR assay in presence of 2-methylthio-ADP
Procedure, shortened: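 Washed human platelets with endogenous P2Y1; calcium signalling read by FLIPR with reduced protein (~0.1% BSA); agonist 2-methylthio-ADP at 1 µM; IC50 given as mean ± SD.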

Liver microsome [1] = test: Metabolic stability in rat liver microsomes assessed as compound remaining; assay type: ADME
Procedure, shortened: (§1)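 Liver microsome stability: percent of compound remaining after incubation with […] (3 µM microsomes in some cases).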

Liver microsome [2] = test: Metabolic stability in human liver microsomes assessed as compound remaining; assay type: ADME; procedure, shortened: as §1
Platelet = test: Inhibition of ADP-induced platelet aggregation in platelet-rich human plasma; assay type: functional
Procedure, shortened: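 Human platelet-rich plasma; aggregation triggered by 10 µM ADP; IC50 determined.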

[3] = Aqueous solubility of the compound at pH 3.9; assay type: physicochemical; conditions: aqueous medium, read-out: Activity
Procedure, shortened: (§2)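 Aqueous solubility taken on crystalline material: free base at pH 6.5, mono-methanesulfonic acid salt at pH 3.9.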

Rattus norvegicus [4] = test: Toxicity in rat assessed as prolongation of mesentric bleeding time at 10 mg/kg, po relative to control; assay type: organism-based; design: dose 10 mg/kg, route oral; conditions: in vivo
Procedure, shortened: (§3)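 Pentobarbital-anesthetized rats dosed by oral gavage 1 h before bleeding-time induction. Vehicle was 1 ml/kg of 10% N,N-dimethylacetamide/90% dextrose 5% water, and compound was given at 0.3, 1, 3 and 10 mg/kg. Cuticle and mesenteric bleeding times were measured and expressed as fold prolongation relative to vehicle. Group sizes were indicated per group.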

Rattus norvegicus [5] = test: Toxicity in rat assessed as prolongation of cuticle bleeding time at 10 mg/kg, po relative to control; assay type: organism-based; design: dose 10 mg/kg, route oral; conditions: in vivo; procedure, shortened: as §3
Rattus norvegicus [6] = test: Antiplatelet activity in pentobarbital anesthetized rat assessed as reduction in platelet aggregation at 10 mg/kg, po; assay type: functional; design: scale not given: the % may be the effect or the level left
Procedure, shortened: (§4)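 Pentobarbital-anesthetized rats; vehicle (1 ml/kg of 10% N,N-dimethylacetamide/90% dextrose 5% water) or 0.3, 1, 3, 10 mg/kg by oral gavage 1 h before FeCl2-induced carotid thrombosis or cuticle/mesenteric bleeding time. End points were thrombus weight and blood flow. Blood was drawn at the end of the thrombosis protocol for ex vivo aggregation. ID50 values derived; SEM reported.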

Rattus norvegicus [7] = test: Antithrombotic activity in pentobarbital anesthetized rat assessed as reduction in FeCl2-induced thrombus weight at 10 mg/kg, po administered 1 hr prior to FeCl2 challenge; assay type: functional; design: scale not given: the % may be the effect or the level left; procedure, shortened: as §4
Rattus norvegicus [8] = test: Antithrombotic activity in pentobarbital anesthetized rat assessed as preservation of blood flow at 10 mg/kg, po administered 1 hr prior to FeCl2 challenge; assay type: functional, organism-based; design: dose 10 mg/kg; procedure, shortened: as §4
Rattus norvegicus [9] = test: Toxicity in po dosed pentobarbital anesthetized rat assessed as prolongation of bleeding time measured after 1 hr; assay type: organism-based; conditions: in vivo; procedure, shortened: as §4
Rattus norvegicus [10] = test: Ex vivo inhibition of platelet aggregation in po dosed pentobarbital anesthetized rat administered 1 hr prior to FeCl2 challenge; assay type: functional; procedure, shortened: as §4
Rattus norvegicus [11] = test: Antithrombotic activity in po dosed pentobarbital anesthetized rat assessed as maintainance of blood flow administered 1 hr prior to FeCl2 challenge; assay type: functional, organism-based; procedure, shortened: as §4
Rattus norvegicus [12] = test: Antithrombotic activity in po dosed pentobarbital anesthetized rat assessed as reduction in FeCl2-induced thrombus weight administered 1 hr prior to FeCl2 challenge
Blood [13] = test: Drug uptake in rat blood at 10 mg/kg, po; assay type: ADME, organism-based; design: dose 10 mg/kg, route oral; conditions: in vivo, read-out: Drug uptake
Blood [14] = test: Drug uptake in rat blood at 3 mg/kg, po; assay type: ADME, organism-based; design: dose 3 mg/kg, route oral; conditions: in vivo, read-out: Drug uptake
Blood [15] = test: Drug uptake in rat blood at 1 mg/kg, po; assay type: ADME, organism-based; design: dose 1 mg/kg, route oral; conditions: in vivo, read-out: Drug uptake
Blood [16] = test: Drug uptake in rat blood at 0.3 mg/kg, po; assay type: ADME, organism-based; design: dose 0.3 mg/kg, route oral; conditions: in vivo, read-out: Drug uptake
[17] = Oral bioavailability in cynomolgus monkey at 5 mg/kg; assay type: ADME, organism-based, Macaca fascicularis; conditions: in vivo
Procedure, shortened: (§5)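 Dog and cynomolgus PK used the methanesulfonic acid salt at 0.2 mg/kg IV and 5 mg/kg PO; clearance, Vdss, half-life and oral bioavailability determined.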

[18] = Oral bioavailability in dog at 5 mg/kg; assay type: ADME, organism-based, Canis lupus familiaris; conditions: in vivo; procedure, shortened: as §5
[19] = Half life in cynomolgus monkey at 0.2 mg/kg, iv and 5 mg/kg, po; assay type: ADME, organism-based, Macaca fascicularis; conditions: in vivo; procedure, shortened: as §5
[20] = Half life in dog at 0.2 mg/kg, iv and 5 mg/kg, po; assay type: ADME, organism-based, Canis lupus familiaris; conditions: in vivo; procedure, shortened: as §5
[21] = Volume of distribution at steady state in cynomolgus monkey at 0.2 mg/kg, iv and 5 mg/kg, po; assay type: ADME, organism-based, Macaca fascicularis; conditions: in vivo, read-out: Vdss; procedure, shortened: as §5
[22] = Volume of distribution at steady state in dog at 0.2 mg/kg, iv and 5 mg/kg, po; assay type: ADME, organism-based, Canis lupus familiaris; conditions: in vivo, read-out: Vdss; procedure, shortened: as §5
[23] = Clearance in cynomolgus monkey at 0.2 mg/kg, iv and 5 mg/kg, po; assay type: ADME, organism-based, Macaca fascicularis; conditions: in vivo; procedure, shortened: as §5
[24] = Clearance in dog at 0.2 mg/kg, iv and 5 mg/kg, po; assay type: ADME, organism-based, Canis lupus familiaris; conditions: in vivo; procedure, shortened: as §5
[25] = Plasma protein binding in rat; assay type: ADME, cell-free; conditions: read-out: PPB (converted)
[26] = Plasma protein binding in rabbit; assay type: ADME, cell-free, Oryctolagus cuniculus; conditions: read-out: PPB (converted)
[27] = Plasma protein binding in human; assay type: ADME, cell-free; conditions: read-out: PPB (converted)
Oryctolagus cuniculus [28] = test: Cardiotoxicity in rabbit assessed as increase in QTc at 10 to 30 mg/kg, iv by surface electrocardiography; assay type: toxicity, organism-based; design: dose 10-30 mg/kg, route intravenous; conditions: in vivo
Procedure, shortened: (§6)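 Anesthetized rabbits given IV doses of 3, 10 and 30 mg/kg in increasing order; plasma concentrations measured; PR, QRS and QTc intervals read by surface ECG.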

Oryctolagus cuniculus [29] = test: Cardiotoxicity in rabbit assessed as QRS interval at 3 to 30 mg/kg, iv by surface electrocardiography; assay type: toxicity, organism-based; design: dose 3-30 mg/kg, route intravenous; conditions: in vivo; procedure, shortened: as §6
Oryctolagus cuniculus [30] = test: Cardiotoxicity in rabbit assessed as PR interval at 3 to 30 mg/kg, iv by surface electrocardiography; assay type: toxicity, organism-based; design: dose 3-30 mg/kg, route intravenous; conditions: in vivo; procedure, shortened: as §6
Plasma [31] = test: Plasma concentration in rabbit at 30 mg/kg, iv; assay type: ADME, organism-based, Oryctolagus cuniculus; design: dose 30 mg/kg, route intravenous; conditions: in vivo; procedure, shortened: as §6
Plasma [32] = test: Plasma concentration in rabbit at 3 mg/kg, iv; assay type: ADME, organism-based, Oryctolagus cuniculus; design: dose 3 mg/kg, route intravenous; conditions: in vivo; procedure, shortened: as §6
Plasma [33] = test: Plasma concentration in rabbit at 10 mg/kg, iv; assay type: ADME, organism-based, Oryctolagus cuniculus; design: dose 10 mg/kg, route intravenous; conditions: in vivo; procedure, shortened: as §6
hERG (KCNH2) = hERG (KCNH2) (Homo sapiens, UniProt Q12809); test: Inhibition of human ERG channel at 1 uM by patch clamp technique
Procedure, shortened: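 hERG current measured in vitro by patch clamp at 1 µM.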

P2X purinoceptor 1 = target: T1, P2X purinoceptor 1 (Homo sapiens, UniProt P51575); test: Antagonist activity at P2X1 receptor (unknown origin) by FLIPR assay
T1 sequence (P51575 whole entry): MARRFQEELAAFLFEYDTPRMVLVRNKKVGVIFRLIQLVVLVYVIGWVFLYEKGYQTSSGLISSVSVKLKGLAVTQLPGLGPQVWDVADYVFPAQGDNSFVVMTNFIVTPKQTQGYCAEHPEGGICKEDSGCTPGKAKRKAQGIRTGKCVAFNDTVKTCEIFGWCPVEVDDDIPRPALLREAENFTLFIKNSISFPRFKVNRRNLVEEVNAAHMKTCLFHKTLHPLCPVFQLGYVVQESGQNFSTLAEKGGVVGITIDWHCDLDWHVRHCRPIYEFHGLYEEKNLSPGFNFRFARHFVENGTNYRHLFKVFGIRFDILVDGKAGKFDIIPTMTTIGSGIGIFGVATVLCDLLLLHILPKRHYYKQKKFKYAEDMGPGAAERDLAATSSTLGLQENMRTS

P2Y purinoceptor 2 = P2Y purinoceptor 2 (Homo sapiens, UniProt P41231); test: Antagonist activity at P2Y2 receptor (unknown origin)
P2Y purinoceptor 12 = P2Y purinoceptor 12 (Homo sapiens, UniProt Q9H244); test: Antagonist activity at P2Y12 receptor (unknown origin)
[34] = Aqueous solubility of the compound at pH 6.5; assay type: physicochemical; conditions: aqueous medium; procedure, shortened: as §2

Sequence of P2Y purinoceptor 1 (P47900 whole entry): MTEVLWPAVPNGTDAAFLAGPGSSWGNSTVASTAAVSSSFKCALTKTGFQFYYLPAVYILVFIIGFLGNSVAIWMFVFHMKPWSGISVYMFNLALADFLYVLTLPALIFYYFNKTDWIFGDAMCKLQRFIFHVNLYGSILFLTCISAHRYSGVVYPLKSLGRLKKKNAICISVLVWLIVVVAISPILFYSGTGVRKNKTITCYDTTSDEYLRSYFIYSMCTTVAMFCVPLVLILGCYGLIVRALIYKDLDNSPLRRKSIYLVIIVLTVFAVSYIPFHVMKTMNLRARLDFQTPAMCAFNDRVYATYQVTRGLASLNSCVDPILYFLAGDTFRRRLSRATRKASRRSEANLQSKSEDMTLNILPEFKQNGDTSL
Sequence of hERG (KCNH2) (Q12809 whole entry): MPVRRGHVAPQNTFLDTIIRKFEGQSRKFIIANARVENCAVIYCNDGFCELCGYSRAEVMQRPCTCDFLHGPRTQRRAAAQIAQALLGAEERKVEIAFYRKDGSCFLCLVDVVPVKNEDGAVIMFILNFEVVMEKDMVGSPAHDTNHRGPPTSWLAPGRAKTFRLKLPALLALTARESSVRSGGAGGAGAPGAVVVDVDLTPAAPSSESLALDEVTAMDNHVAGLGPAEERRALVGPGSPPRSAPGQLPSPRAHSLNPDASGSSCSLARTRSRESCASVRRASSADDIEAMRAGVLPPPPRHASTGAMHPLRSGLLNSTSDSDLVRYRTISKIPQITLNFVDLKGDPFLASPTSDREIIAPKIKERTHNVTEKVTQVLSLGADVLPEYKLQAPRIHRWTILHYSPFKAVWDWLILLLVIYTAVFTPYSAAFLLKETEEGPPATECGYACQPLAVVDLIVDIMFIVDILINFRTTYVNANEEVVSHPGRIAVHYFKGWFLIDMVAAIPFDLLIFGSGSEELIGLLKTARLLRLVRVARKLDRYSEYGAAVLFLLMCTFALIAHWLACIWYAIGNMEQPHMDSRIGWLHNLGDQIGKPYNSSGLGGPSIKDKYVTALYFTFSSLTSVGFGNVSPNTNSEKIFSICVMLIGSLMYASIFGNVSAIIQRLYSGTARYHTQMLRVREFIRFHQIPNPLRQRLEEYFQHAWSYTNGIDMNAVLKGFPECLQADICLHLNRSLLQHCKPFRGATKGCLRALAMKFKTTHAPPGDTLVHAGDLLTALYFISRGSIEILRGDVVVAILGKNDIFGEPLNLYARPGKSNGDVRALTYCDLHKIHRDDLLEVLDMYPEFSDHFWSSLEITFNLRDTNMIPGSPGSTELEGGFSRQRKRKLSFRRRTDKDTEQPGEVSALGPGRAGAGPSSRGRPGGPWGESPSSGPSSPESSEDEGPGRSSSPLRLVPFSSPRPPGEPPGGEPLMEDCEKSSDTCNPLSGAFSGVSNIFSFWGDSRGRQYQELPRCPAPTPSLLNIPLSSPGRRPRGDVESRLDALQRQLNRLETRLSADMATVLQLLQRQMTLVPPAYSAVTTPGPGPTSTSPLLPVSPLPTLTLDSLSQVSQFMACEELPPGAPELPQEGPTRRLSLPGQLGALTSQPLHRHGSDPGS
Sequence of P2Y purinoceptor 2 (P41231 whole entry): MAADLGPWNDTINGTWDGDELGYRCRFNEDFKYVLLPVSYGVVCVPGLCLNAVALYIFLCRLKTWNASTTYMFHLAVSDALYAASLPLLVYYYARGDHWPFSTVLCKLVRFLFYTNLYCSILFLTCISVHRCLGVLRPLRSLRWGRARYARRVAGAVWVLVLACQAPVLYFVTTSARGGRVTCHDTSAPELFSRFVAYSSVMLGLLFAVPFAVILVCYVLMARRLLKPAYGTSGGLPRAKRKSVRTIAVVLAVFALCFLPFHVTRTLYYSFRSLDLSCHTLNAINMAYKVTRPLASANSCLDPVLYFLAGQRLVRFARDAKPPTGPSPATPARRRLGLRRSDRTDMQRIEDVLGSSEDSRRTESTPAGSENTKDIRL
Sequence of P2Y purinoceptor 12 (Q9H244 whole entry): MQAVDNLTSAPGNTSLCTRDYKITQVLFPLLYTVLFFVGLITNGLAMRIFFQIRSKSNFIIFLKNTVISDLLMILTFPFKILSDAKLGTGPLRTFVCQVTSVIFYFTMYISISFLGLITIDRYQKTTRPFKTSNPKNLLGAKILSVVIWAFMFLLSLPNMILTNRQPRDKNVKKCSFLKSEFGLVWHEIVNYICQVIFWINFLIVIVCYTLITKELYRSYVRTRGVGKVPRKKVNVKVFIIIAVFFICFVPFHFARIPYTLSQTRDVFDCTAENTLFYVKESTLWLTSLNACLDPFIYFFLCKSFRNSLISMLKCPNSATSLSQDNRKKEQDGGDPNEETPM

IC50 (P2Y purinoceptor 1): > 150 nM
Compound: CC(C)(C)CN1CCC2(CC1)CN(c1ccccc1NC(=O)Nc1ccc(OC(F)(F)F)cc1)c1cccc(O)c12

Compound: CC(C)(C)CN1CCC2(CC1)CN(c1ccccc1NC(=O)Nc1nc3ccc(F)cc3s1)c1c(O)ccc(Cl)c12
Stability (Liver microsome [1]): 89%
Stability (Liver microsome [2]): 100%
IC50 (Platelet): 230 nM
IC50 (P2Y purinoceptor 1): 0.06 nM

Compound: CC(C)(C)CN1CCC2(CC1)CN(c1ccccc1NC(=O)Nc1nc3ccc(Cl)nc3s1)c1c(O)ccc(Cl)c12
solubility [3]: 680 µg/mL (≈ 1110 µM)
fold change (FC) (Rattus norvegicus [4]): 2.2
fold change (FC) (Rattus norvegicus [5]): 2.5
Activity (Rattus norvegicus [6]): 74%
Activity (Rattus norvegicus [7]): 66%
Activity (Rattus norvegicus [8]): Active
Activity (Rattus norvegicus [9]): Dose-dependent effect
Activity (Rattus norvegicus [10]): Dose-dependent effect
ED50 (Rattus norvegicus [10]; read-out: ID50 (the source's name)): 6.6 mg/kg
Activity (Rattus norvegicus [11]): Dose-dependent effect
IC50 (Rattus norvegicus [12]): 130 nM
ED50 (Rattus norvegicus [12]; po, read-out: ID50): 7.3 mg/kg
concentration (Blood [13]): 240 nM
concentration (Blood [14]): 81 nM
concentration (Blood [15]): 39 nM
concentration (Blood [16]): 7 nM
bioavailability [17]: 22%
bioavailability [18]: 27%
half-life [19]: 8.2 h
half-life [20]: 9.4 h
Vd [21]: 3.3 L/kg
Vd [22]: 2.5 L/kg
clearance [23]: 7.7 mL/min/kg
clearance [24]: 4 mL/min/kg
fraction unbound [25]: 0.002
fraction unbound [26]: 0.007
fraction unbound [27]: 0.007
Activity (Oryctolagus cuniculus [28]): Non-toxic
Activity (Oryctolagus cuniculus [29]): Non-toxic
Activity (Oryctolagus cuniculus [30]): Non-toxic
concentration (Plasma [31]): 158000 nM
concentration (Plasma [32]): 24000 nM
concentration (Plasma [33]): 62000 nM
inhibition at 1 µM (hERG (KCNH2)): 96%
IC50 (P2X purinoceptor 1): 180 nM
IC50 (P2Y purinoceptor 2): > 10000 nM
IC50 (P2Y purinoceptor 12): > 10000 nM
Stability (Liver microsome [1]): 93%
Stability (Liver microsome [2]): 94%
IC50 (Platelet): 130 nM
IC50 (P2Y purinoceptor 1): 0.12 nM
solubility [34]: < 1 µg/mL

Compound: CN(C)S(=O)(=O)c1ccc(O)c2c1C1(CCN(CC(C)(C)C)CC1)CN2c1ccccc1NC(=O)Nc1ccc(OC(F)(F)F)cc1
Stability (Liver microsome [1]): 75%
Stability (Liver microsome [2]): 21%
IC50 (Platelet): 420 nM
IC50 (P2Y purinoceptor 1): 0.13 nM
